Experiment [1] deals with HeLa. The experiment in a line: Induction of monoastral spindles in HeLa cells after 7 hrs. The class given is functional, cell-based. Particulars: Homo sapiens. In a few lines: (§1)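 Fixed 1% paraformaldehyde-PBS 37 °C 3 min, then methanol −20 °C 5 min; anti-β-tubulin plus FITC secondary, propidium iodide counterstain. Monoastral spindles counted as percentage of mitotic cells; <25% deemed not significant.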

Experiment [2] deals with HeLa. The experiment can be described thus: Cell cycle arrest in human HeLa cells assessed as 4N DNA content at 25 uM after 24 hrs. Format: functional. The method, boiled down:
(§2)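 HeLa cells exposed 24 h; two-dimensional flow cytometry with MPM-2 antibody (mitosis-specific phosphoepitopes, FITC-conjugated secondary) and propidium iodide for DNA content; 10,000 events per sample, aggregates gated out; 4N population and fraction MPM-2 positive scored.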

The subject of experiment [3] is HeLa. The experiment in a line: Induction of monoastral spindles in HeLa cells at 50 uM after 7 hrs. Format: functional, Homo sapiens. The method, boiled down: as §1
The target in experiment [4] is T1, Kinesin-like protein KIF11 (Homo sapiens, UniProt P52732).
T1 sequence (P52732 whole entry): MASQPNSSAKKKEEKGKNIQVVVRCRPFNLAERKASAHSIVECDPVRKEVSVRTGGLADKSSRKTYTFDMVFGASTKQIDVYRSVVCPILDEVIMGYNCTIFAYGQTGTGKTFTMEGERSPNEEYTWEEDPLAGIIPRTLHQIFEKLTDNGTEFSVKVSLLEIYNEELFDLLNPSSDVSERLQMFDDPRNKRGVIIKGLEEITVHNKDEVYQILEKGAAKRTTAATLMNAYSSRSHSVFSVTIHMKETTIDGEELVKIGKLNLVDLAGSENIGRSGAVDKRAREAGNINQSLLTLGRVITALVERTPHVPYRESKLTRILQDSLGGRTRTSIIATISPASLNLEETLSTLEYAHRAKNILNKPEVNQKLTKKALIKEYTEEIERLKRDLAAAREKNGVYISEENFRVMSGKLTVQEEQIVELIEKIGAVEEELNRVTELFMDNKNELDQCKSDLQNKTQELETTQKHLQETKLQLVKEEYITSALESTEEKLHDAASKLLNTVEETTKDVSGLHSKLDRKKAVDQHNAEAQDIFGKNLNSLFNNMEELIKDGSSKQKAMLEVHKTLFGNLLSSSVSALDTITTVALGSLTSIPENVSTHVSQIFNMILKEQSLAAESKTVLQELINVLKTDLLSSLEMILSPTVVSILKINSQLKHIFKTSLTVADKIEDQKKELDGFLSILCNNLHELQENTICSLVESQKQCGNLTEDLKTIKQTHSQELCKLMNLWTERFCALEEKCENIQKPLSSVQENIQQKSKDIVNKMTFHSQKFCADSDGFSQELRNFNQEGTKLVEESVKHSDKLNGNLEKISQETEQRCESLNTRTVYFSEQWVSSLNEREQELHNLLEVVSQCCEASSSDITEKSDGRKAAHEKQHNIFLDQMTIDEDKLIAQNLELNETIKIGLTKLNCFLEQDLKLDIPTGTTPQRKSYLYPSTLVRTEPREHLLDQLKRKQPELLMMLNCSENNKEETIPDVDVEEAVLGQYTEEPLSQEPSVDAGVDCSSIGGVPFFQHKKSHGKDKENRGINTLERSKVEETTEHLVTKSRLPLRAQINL
The experiment in a line: Inhibition of Eg5 ATPase activity expressed in Escherichia coli after 12 hrs. Format: functional.

Experiment [5] has as its target T1, Kinesin-like protein KIF11. The experiment can be described thus: Inhibition of microtubule-stimulated Eg5 ATPase activity expressed in Escherichia coli after 12 hrs. Format: functional.
In experiment [6] the test system is HeLa. The experiment in a line: Cell cycle arrest in human HeLa cells assessed as 4N DNA content at 100 uM after 24 hrs. The class given is functional. The method, boiled down: as §2
Experiment [7] relates to HeLa. The experiment can be described thus: Induction of monoastral spindles in HeLa cells at 100 uM after 7 hrs. The class given is functional, Homo sapiens. In a few lines:
as §1

In experiment [8] the target is T2, Kinesin-like protein KIF11 (Homo sapiens) (UniProt P52732).
T2 sequence (whole entry): T1 sequence (P52732 whole entry)
The experiment in a line: Inhibition of Eg5 ATPase activity expressed in Escherichia coli at 500 uM after 12 hrs. The class given is functional. The method, boiled down: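 Basal (no microtubules) steady-state ATPase of Eg5 2–386 at 1.0 µM, pyruvate kinase/lactate dehydrogenase-coupled assay, room temperature, duplicate, 2.5% DMSO; top concentration 500 µM. Acetylated analogues alternatively preincubated (2 mM) 12 h at 37 °C in DMEM + 10% FBS before basal ATPase measurement.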

The target in experiment [9] is T2, Kinesin-like protein KIF11 (Homo sapiens). The experiment in a line: Inhibition of microtubule-stimulated Eg5 ATPase activity expressed in Escherichia coli at 500 uM after 12 hrs. Format: functional.
The target in experiment [10] is T1, Kinesin-like protein KIF11. The experiment can be described thus: Inhibition of Eg5 ATPase activity expressed in Escherichia coli after 12 hrs.

Active and inactive are the calls of the source. No cut-off for these calls is given here. Some results are limits rather than exact numbers.

Consider `CC1=C(C(=O)c2ccco2)C(c2cccc(O)c2)NC(=S)N1` (configuration not stated), for which the half-maximal inhibitory concentration (IC50) in the experiment with HeLa [1] stood at 9.2 µM; in [4], 1.5 µM; in experiment [5] it was 3 µM. Further, the Activity with HeLa [2] was determined as 72%; with HeLa [3], 96.8%; with HeLa [6], 77%.
For the compound `CC(=O)SCCOCCOC(=O)C1=C(C)NC(=S)NC1c1cccc(O)c1` (configuration not stated), the figures for the Activity with HeLa [7] and in the experiment on HeLa [3] were 32.5% and less than 25%, respectively. Also, the IC50 in experiment [4] was 4.5 µM; in experiment [5] it was 11.5 µM.
In turn, `CCOC(=O)C1=C(C)NC(=S)NC1c1cc(O)ccc1[N+](=O)[O-]` (configuration not stated) gave an Activity in the experiment on HeLa [3] of less than 25%. Besides, the outcome in [8] and in experiment [9] was inactive.
`CC1=C(C(=O)OCCOCCOCCOCCO)C(c2cccc(O)c2)NC(=S)N1` (configuration not stated): the Activity in the experiment with HeLa [7] is recorded as 16.8%; in the experiment with HeLa [3], less than 25%. Further, the figures for the IC50 in experiment [4] and in experiment [5] were 23 µM and 62.5 µM, respectively.
The corresponding values for `CC1=C(C(=O)OCCOCCS)C(c2cccc(O)c2)NC(=S)N1` (configuration not stated) are 15.2%, less than 25%, 4 µM and 5.5 µM.
The matching figures for `CC1=C(C(=O)NCCOCCOCCN)C(c2cccc(O)c2)NC(=S)N1` (configuration not stated): 15.8%, less than 25%, 22 µM and 18.3 µM.
The matching figures for `CC1=C(C(=O)OCCOCCO)C(c2cccc(O)c2)NC(=S)N1` (configuration not stated): 50.5%, less than 25%, 9.5 µM and 21 µM.
As for `CCNC(=O)C1=C(C)NC(=S)NC1c1cccc(O)c1` (configuration not stated), the Activity is listed as 17.8% in the experiment with HeLa [7] and less than 25% in the experiment with HeLa [3]. For the same compound, the 50% inhibitory concentration (IC50) is 23 µM in experiment [4] and 82.3 µM in experiment [5].
Consider `CCOC(=O)C1=C(C)NC(=S)NC1c1cc(OC(C)=O)ccc1OC(C)=O` (configuration not stated), for which the Activity in the experiment on HeLa [3] is 56.2%. The result in [8] and in [9] was inactive.
As to `CCOC(=O)C1=C(C)N(CCOCCOCCO)C(=S)NC1c1cccc(O)c1` (configuration not stated), the Activity is 13.6% in the experiment with HeLa [7] and less than 25% in the experiment on HeLa [3]. Moreover, the result in [8] and in [9] was inactive.
`CCOC(=O)C1=C(C)NC(=S)NC1c1ccc(O)c(O)c1` (configuration not stated) returned an Activity with HeLa [3] of less than 25%. The result in experiment [8] and in experiment [9] was inactive.
As for `CC1=C(C(=O)O)C(c2cccc(O)c2)NC(=S)N1` (configuration not stated), the values for the Activity with HeLa [7] and in the experiment on HeLa [3] were 15.5% and less than 25%, respectively. Also, the IC50 in experiment [4] is 32 µM; in [5] it was 72.2 µM.
Take `CCOC(=O)C1=C(C)NC(SCC)=NC1c1cccc(O)c1` (configuration not stated): the Activity in the experiment with HeLa [7] and in the experiment with HeLa [3] was less than 25% each time. Moreover, the outcome in [8] and in experiment [9] was inactive.
On to `COC(=O)Nc1nc2cc(C(=O)c3cccs3)ccc2[nH]1` [NOCODAZOLE], for which the Activity in the experiment with HeLa [2] is reported as 82%.
As for `CCOC(=O)C1=C(C)NC(=S)NC1c1cc(O)ccc1O` (configuration not stated), the outcome in the experiment on HeLa [3] (Homo sapiens) was Active. In addition, the outcome in experiment [8] and in [9] was inactive.
Take `CCOC(=O)C1=C(C)N=C(SCc2ccccc2)NC1c1cccc(O)c1` (configuration not stated): the Activity with HeLa [7] and with HeLa [3] was less than 25% in each case. The outcome in [8] and in experiment [9] was inactive.
For the compound `CCOC(=O)C1=C(C)NC(=S)N(C(C)=O)C1c1cccc(OC(C)=O)c1` (configuration not stated), the results for the IC50 (in the experiment on HeLa [1]; in experiment [10]) were 62.5 µM and 5 µM, respectively. Also, the Activity in the experiment with HeLa [7] is listed as 83.5%; in the experiment on HeLa [3] it was 39.3%. The outcome in experiment [8] and in experiment [9] was inactive.
Turning to `CC1=C(C(=O)NCCOCCOCCN=[N+]=[N-])C(c2cccc(O)c2)NC(=S)N1` (configuration not stated), the Activity with HeLa [7] is 14.9%; in the experiment with HeLa [3], less than 25%. Further, the IC50 in experiment [4] worked out at 39 µM; in [5], 69.1 µM.
For `CCOC(=O)C1=C(C)NC(=S)NC1c1cccc(O)c1` (configuration not stated) [MONASTROL], the IC50 in the experiment on HeLa [1] stood at 51.3 µM; in experiment [4], 6.1 µM; in experiment [5] it was 12.3 µM; in experiment [10], 6.1 µM. In addition, the results for the Activity with HeLa [7], in the experiment on HeLa [3] and in the experiment on HeLa [6] were 94.4%, 45.5% and 48%, respectively.
In the experiment on HeLa [3], `CCOC(=O)C1=C(C)NC(=S)N(C(C)=O)C1c1cccc(O)c1` (configuration not stated) gave an Activity of 36.9%. Also, the result in [8] and in experiment [9] was inactive. The same compound showed a concentration for half-maximal inhibition (IC50) in experiment [10] of 3.8 µM.
Consider `CCOC(=O)C1=C(C)NC(=S)NC1c1cccc(OC(C)=O)c1` (configuration not stated), for which the IC50 with HeLa [1] was found to be 50 µM; in experiment [10] it was 3.9 µM. Further, the Activity was 89.6% in the experiment on HeLa [7] and 49.7% in the experiment with HeLa [3]. Besides, the result in experiment [8] and in experiment [9] was inactive.
As to `CC1=C(C(=O)OCCOCCOC(=O)C2=C(C)NC(=S)NC2c2cccc(O)c2)C(c2cccc(O)c2)NC(=S)N1` (configuration not stated), the Activity in the experiment with HeLa [7] is reported as 11.4%; in the experiment on HeLa [3], less than 25%. Besides, the IC50 came to 10 µM in experiment [4] and 24 µM in [5].
For `CCOC(=O)C1=C(C)NC(=S)NC1c1ccc(OCCOCCOCCO)c(O)c1` (configuration not stated), the Activity with HeLa [7] was 10.3%; in the experiment on HeLa [3] it was less than 25%. For the same compound, the outcome in experiment [8] and in [9] was inactive.
With `CCOC(=O)C1=C(C)NC(=[Se])NC1c1cccc(O)c1` (configuration not stated), the Activity in the experiment on HeLa [7] was 33.2%. Further, the half-inhibitory concentration (IC50) in experiment [4] was 11.5 µM; in experiment [5], 23 µM.

A word on the IC50: it is the concentration that inhibits the measured activity by half. Higher therefore signals weaker potency in that assay.

The values are drawn from ChEMBL document CHEMBL1149635, “New chemical tools for investigating human mitotic kinesin Eg5” (Bioorg Med Chem, 2007).
